Assay results collected from several papers.
Lines come from different studies, so protocols differ.
Target: Homeodomain-interacting protein kinase 2 (HIPK2, Homo sapiens, UniProt Q9H2X6)

For `COc1cc(-c2cc(-c3ccc(N4CCNCC4)cc3)cnc2C)cc(OC)c1OC`, the inhibition was 2% (enzyme activity, inhibitor; 1 µM).
The remaining binding of `COc1ccc2c(c1)O[C@H](c1ccc(OC)c(OC)c1)C[C@@H]2NC(=O)C1(c2ccc3c(c2)OC(F)(F)O3)CC1` is reported as 98% (cell-free assay, competition with immobilised ligand; 1 µM).
`CCN(CC)CCNC(=O)c1c(C)[nH]c(/C=C2\C(=O)Nc3ccc(F)cc32)c1C` gave an inhibition of 20% (enzyme activity, inhibitor; 0.3 µM).
`O=C(Nc1ccc(Oc2ccc(F)cc2)cc1)N1CCc2ncccc2[C@H]1c1ccc(F)cc1` gave a remaining binding of 79% (cell-free assay, competition with immobilised ligand; 1 µM).
For `COc1cc2ncnc(Nc3ccc(Oc4ccccc4)c(C)c3C)c2cc1OC`, the inhibition was 1% (enzyme activity, inhibitor; 1 µM).
With `Cc1ccc(Nc2nccc(N(C)c3ccc4c(C)n(C)nc4c3)n2)cc1S(N)(=O)=O` the inhibition was 21% (enzyme activity, inhibitor; 10 µM).
`O=C(O)c1ccc2c(c1)nc(Nc1ccccc1Cl)c1ncncc12` has a remaining activity of 3% (enzyme activity, inhibitor, radiometric; 1 µM).
For `COc1cc2nccc(Oc3ccc(NC(=O)c4c5n(n(-c6ccc(F)cc6)c4=O)CCCC5)cc3)c2cc1OC`, the inhibition was 10% (enzyme activity, inhibitor; 0.1 µM).
`C[C@H](c1cccc(C#N)c1)n1cc(Cl)cc(C(N)=O)c1=N` has a remaining binding of 100% (cell-free assay, competition with immobilised ligand; 1 µM).
`Cc1ccc(NC(=O)c2ccc(C)c(C(F)(F)F)c2)cc1C#Cc1nn(C2CCC(O)CC2)c2ncnc(N)c12` (stereo not drawn) has a remaining signal of 99% (cell-free assay; 10 µM).
With `O=C(O)c1ccc2c(c1)nc(NCc1ccccc1)c1ccncc12` the remaining activity was 51% (enzyme activity, inhibitor, radiometric; 1 µM).
For `CN([C@@H]1CCc2c(CC(=O)O)c3ccccc3n2C1)S(=O)(=O)c1ccc(F)cc1`, the remaining binding was 100% (cell-free assay, competition with immobilised ligand; 1 µM).
`O=C(O)c1ccc2c(c1)nc(NCCc1cccc(F)c1)c1ccncc12` has a remaining activity of 4% (enzyme activity, inhibitor, radiometric; 1 µM).
`CN(c1ncccc1CNc1nc(Nc2ccc3c(c2)CC(=O)N3)ncc1C(F)(F)F)S(C)(=O)=O` has an inhibition of 85.7% (enzyme activity, inhibitor; 1 µM).
The remaining activity of `COc1cccc(CCNc2nc3cc(C(=O)O)ccc3c3cncnc23)c1` is reported as 22% (enzyme activity, inhibitor, radiometric; 1 µM).
The remaining binding of `N#Cc1ccc(Nc2ccc3[nH]c(=O)[nH]c3c2)c(Cl)c1` is reported as 100% (cell-free assay, competition with immobilised ligand; 1 µM).
`Cc1ccc(NC(=O)c2ccc(CN3CCN(C)CC3)cc2)cc1Nc1nc(-c2cccnc2)cs1` has a remaining signal of 90.8% (cell-free assay; 0.5 µM).
The activity vs control of `Cc1cc(NC(=O)c2cccc3cc(-c4cccc5[nH]nc(N)c45)ccc23)ccc1F` is reported as 103% (enzyme activity, inhibitor; 0.1 µM).
The remaining binding of `COc1cccc(CNC(=O)c2nc3scc(COCc4ccc(C(=O)O)cc4)c3c(=O)[nH]2)c1` is reported as 72.9% (cell-free assay, competition with immobilised ligand; 1 µM).
With `O=C(O)c1ccc2c(c1)nc(Nc1ccc3ccccc3c1)c1ncncc12` the remaining activity was -3% (enzyme activity, inhibitor, radiometric; 1 µM).
For `N#CCCc1ccc2c(c1)-c1[nH]c3ccc([N+](=O)[O-])cc3c1CC(=O)N2`, the remaining signal was 106% (cell-free assay; 0.5 µM).
`O=C(O)c1ccc2c(c1)nc(Nc1ccc(F)c(Cl)c1)c1ncncc12` has a remaining activity of 2% (enzyme activity, inhibitor, radiometric; 1 µM).
`CNC(=O)Nc1ccc2c(c1)CC[C@@]21OC(=O)N(CC(=O)N(Cc2ccc(F)cc2)[C@@H](C)C(F)(F)F)C1=O` has a remaining binding of 95% (cell-free assay, competition with immobilised ligand; 1 µM).
With `N#Cc1cccc(Nc2nc3cc(C(=O)O)ccc3c3cnccc23)c1` the remaining activity was -1% (enzyme activity, inhibitor, radiometric; 1 µM).
For `O=C1NC(=O)c2cc(Nc3ccc(F)cc3)c(Nc3ccc(F)cc3)cc21`, the remaining signal was 96.6% (cell-free assay; 0.5 µM).
For `CN1CCN(c2cnc3c(C4CCN(C(=O)c5ccc(OC(F)(F)F)cc5N)CC4)ncnc3c2)CC1`, the remaining binding was 100% (cell-free assay, competition with immobilised ligand; 1 µM).
With `O=C(O)c1ccc2c(c1)nc(Nc1ccccc1)c1ccncc12` the remaining activity was 10% (enzyme activity, inhibitor, radiometric; 1 µM).
